Assay results gathered from unrelated publications.
Protocols differ between the studies behind these lines.
Target: NUAK family SNF1-like kinase 1 (NUAK1, Homo sapiens, UniProt O60285)
Sequence (O60285 1-661, as in one of the studies): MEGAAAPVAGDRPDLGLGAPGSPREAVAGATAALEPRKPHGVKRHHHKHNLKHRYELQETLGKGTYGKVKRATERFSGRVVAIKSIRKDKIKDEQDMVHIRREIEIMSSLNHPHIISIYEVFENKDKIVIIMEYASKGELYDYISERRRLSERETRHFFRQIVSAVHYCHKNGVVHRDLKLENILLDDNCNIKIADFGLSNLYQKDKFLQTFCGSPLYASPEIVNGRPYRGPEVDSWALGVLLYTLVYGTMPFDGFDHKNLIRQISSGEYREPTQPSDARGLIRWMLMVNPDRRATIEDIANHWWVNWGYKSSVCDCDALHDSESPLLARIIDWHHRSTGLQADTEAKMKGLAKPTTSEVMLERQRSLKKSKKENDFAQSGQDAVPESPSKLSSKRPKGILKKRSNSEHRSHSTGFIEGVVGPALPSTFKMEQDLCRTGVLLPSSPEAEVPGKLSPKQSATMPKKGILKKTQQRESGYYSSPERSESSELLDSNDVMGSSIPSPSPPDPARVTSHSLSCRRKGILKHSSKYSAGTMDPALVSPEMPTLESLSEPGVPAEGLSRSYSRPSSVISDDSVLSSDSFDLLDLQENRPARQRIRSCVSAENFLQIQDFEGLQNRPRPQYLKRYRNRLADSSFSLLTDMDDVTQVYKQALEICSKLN

CN(C)c1ncc(F)c(-c2cnn3ncccc23)n1 — remaining binding (binding; 1 µM): 100%
NS(=O)(=O)c1cc(NC(=O)Cc2ccccc2)ccc1Oc1cccc(Cl)c1 — remaining binding (cell-free assay; competition with immobilised ligand; 1 µM): 100%
O=C(c1ccc(Nc2ncc(Cl)c(-c3ccc(Cl)s3)n2)cc1)N1CCC(N2CCCC2)CC1 — remaining binding (binding; competition with immobilised ligand; 1 µM): 0.65%
CC(=O)N1CCC(c2ccc(C(=O)NC3=NCCN3)cc2C(F)(F)F)CC1 — remaining binding (cell-free assay; competition with immobilised ligand; 1 µM): 98%
Cc1cnc(Nc2ccc(C(=O)N3CCC(N4CCCC4)CC3)cc2)nc1-c1cc2ccccc2s1 — remaining binding (binding; competition with immobilised ligand; 1 µM): 2.7%
COc1cnc(Nc2cccc(S(N)(=O)=O)c2)nc1N1CCN(c2ccccc2)CC1 — remaining binding (binding; competition with immobilised ligand; 1 µM): 82%
COc1ncc2cc3ccccc3nc2c1C#N — remaining binding (cell-free assay; competition with immobilised ligand; 5 µM): 87%
c1cncc(-c2cccc(Nc3nccc(NC4CCCCC4)n3)c2)c1 — remaining binding (binding; competition with immobilised ligand; 10 µM): 16%
O=C1CCc2cc(Nc3cc(OC4CCOCC4)c([N+](=O)[O-])cc3Cl)ccc2N1 — remaining binding (cell-free assay; competition with immobilised ligand; 1 µM): 100%
CN(C)c1nccc(-c2cnn3ncccc23)n1 — remaining binding (binding; 1 µM): 97%
CNCc1ccccc1-c1csc([C@H](C)Nc2nc(C)nc3cc(OC)c(OC)cc23)c1 — remaining binding (cell-free assay; competition with immobilised ligand; 1 µM): 90%
N[C@H]1CCN(c2nccc(-c3cnn4ncccc34)n2)C1 — remaining binding (binding; 1 µM): 63%
O=C(NCc1ncc(C(F)(F)F)cc1Cl)c1ccc2c(c1)C1(CCS(=O)(=O)CC1)[C@H](C1CC1)N2S(=O)(=O)c1ccc(F)cc1 — remaining binding (cell-free assay; competition with immobilised ligand; 1 µM): 83%
C[C@H]1CCN(c2nccc(-c3cnn4ncccc34)n2)C1 — remaining binding (binding; 1 µM): 90%
Nc1ncc2c(n1)-c1c([nH]c3ccc(C#CC4CC4)cc13)CCCC2 — remaining binding (binding; competition with immobilised ligand; 1 µM): 100%
CN(CCCC(F)(F)F)c1nccc(-c2cnn3ncccc23)n1 — remaining binding (binding; 1 µM): 100%
O=C(NCCCN1CCOCC1)c1ccc(Nc2ncc(Cl)c(-c3ccc(Cl)s3)n2)cc1 — remaining binding (binding; competition with immobilised ligand; 1 µM): 0.9%
CC1CCCN1c1nccc(-c2cnn3ncccc23)n1 (stereo not shown) — remaining binding (binding; 1 µM): 89%
O=C(NCC1CCOCC1)c1n[nH]cc1NC(=O)c1c(F)cccc1F — remaining binding (binding; competition with immobilised ligand; 1 µM): 100%
